Measurements as given in ChEMBL document CHEMBL3526029, “Disposition and metabolism of GSK2251052 in humans: a novel boron-containing antibiotic” (Drug Metab Dispos, 2013).

Legend:
[1] = Drug recovery in healthy human urine treated with [14C]GSK2251052 at 1500 mg, iv infusion for 1 hr as single dose after 120 to 336 hrs by HPLC method; format: ADME, organism-based; conditions: in vivo, BLD = below limit of detection
Outline: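 Urine pooled by weight per subject over 0–120 h; 120–336 h pools from all subjects combined into one composite. Centrifuged at ~21,000g, then supernatant profiled by HPLC (Atlantis T3, ammonium acetate pH 4.5/methanol, 30°C) with radiochemical detection plus MS identification. Results are % of dose, corrected for centrifugation recovery measured by triplicate LSC.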

[2] = Cmax in cynomolgus monkey at 35 mg/kg, iv administered as single infusion for 1 hr followed single oral dose of 35 mg/kg 4-MP; format: ADME, organism-based, Macaca fascicularis; conditions: in vivo
Outline: (§1)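 Male cynomolgus monkeys given a 1-h i.v. infusion at 35 mg/kg (7 mg/ml in saline, pH 5, 5 ml/kg/h). Where 4-MP was used, it was given by oral gavage 1 h before infusion (8.75 mg/ml in water, 4 ml/kg). K2EDTA plasma was sampled from 0.5 to 120 h after infusion start. Parent and M3 were measured by LC/MS/MS after protein precipitation (range 100–200,000 ng/ml). Noncompartmental analysis used nominal times.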

[3] = Clearance in cynomolgus monkey at 35 mg/kg, iv administered as single infusion for 1 hr; format: ADME, organism-based, Macaca fascicularis; set-up: dose 35 mg/kg, route intravenous; conditions: in vivo; outline: as §1
[4] = Half life in cynomolgus monkey at 35 mg/kg, iv administered as single infusion for 1 hr; format: ADME, organism-based, Macaca fascicularis; set-up: dose 35 mg/kg, route intravenous; conditions: in vivo
Outline: (§2)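 Male cynomolgus monkeys received 35 mg/kg as a 1 h i.v. infusion (7 mg/ml in saline, pH 5; 5 ml/kg/h), either alone or 1 h after oral gavage of 4-MP (8.75 mg/ml in water, 4 ml/kg). Plasma was sampled from 0.5 to 120 h, and parent and M3 were measured by LC/MS/MS. Noncompartmental analysis used nominal times, with t1/2 = ln2/λz.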

[5] = AUC (0 to infinity) in cynomolgus monkey at 35 mg/kg, iv administered as single infusion for 1 hr followed single oral dose of 35 mg/kg 4-MP; format: ADME, organism-based, Macaca fascicularis; conditions: plasma; outline: as §1
[6] = Cmax in cynomolgus monkey at 35 mg/kg, iv administered as single infusion for 1 hr; format: ADME, organism-based, Macaca fascicularis; set-up: dose 35 mg/kg, route intravenous; conditions: in vivo; outline: as §1
[7] = Volume of distribution at steady state in cynomolgus monkey at 35 mg/kg, iv administered as single infusion for 1 hr; format: ADME, organism-based, Macaca fascicularis; set-up: dose 35 mg/kg, route intravenous; conditions: in vivo, read-out: Vdss
Outline: (§3)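 Cynomolgus monkeys got a 1-h IV infusion at 35 mg/kg (7 mg/ml in saline, pH 5), either alone or 1 h after oral gavage of 4-methylpyrazole (8.75 mg/ml in water, 4 ml/kg). Plasma (K2EDTA) was sampled to 120 h and assayed by protein precipitation and LC/MS/MS (range 100–200,000 ng/ml). Vss (CL × MRT) was derived by noncompartmental analysis on nominal times; values are for males.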

[8] = AUC (0 to infinity) in healthy human plasma at 1500 mg, iv infusion for 1 hr as single dose; format: ADME, organism-based; set-up: dose 1500 mg, route intravenous, time infinity
Outline: (§4)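 Six fasted healthy men received 1500 mg [14C]GSK2251052 as a 1-h constant-rate i.v. infusion. K2EDTA plasma was sampled from predose to 72 h, with profiling samples added at 96, 144 and 336 h. Parent and M3 were measured by validated LC/MS/MS after methanol/formic acid precipitation with stable-label internal standards (range 5–10,000 ng/ml). Noncompartmental analysis used actual times, linear-up/log-down trapezoids and CL = dose/AUC(0-∞).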

[9] = Clearance in healthy human plasma at 1500 mg, iv infusion for 1 hr as single dose; format: ADME, organism-based; outline: as §4
[10] = Volume of distribution at steady state in healthy human plasma at 1500 mg, iv infusion for 1 hr as single dose; format: ADME, organism-based; conditions: read-out: Vdss
Outline: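 Healthy males got 1500 mg by 1-h IV infusion. Plasma (K2EDTA) was sampled to 72 h, plus 96, 144 and 336 h. Parent was measured by a validated LC/MS/MS method after methanol/formic acid precipitation with a stable-isotope internal standard (range 5–10,000 ng/ml). Vss = CL × MRT from noncompartmental analysis.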

[11] = Mean residence time in cynomolgus monkey at 35 mg/kg, iv administered as single infusion for 1 hr; format: ADME, organism-based, Macaca fascicularis; set-up: dose 35 mg/kg, route intravenous; conditions: in vivo; outline: as §2
[12] = Volume of distribution at steady state in cynomolgus monkey at 35 mg/kg, iv administered as single infusion for 1 hr followed single oral dose of 35 mg/kg 4-MP; format: ADME, organism-based, Macaca fascicularis; conditions: in vivo, read-out: Vdss; outline: as §3
[13] = AUC (0 to infinity) in cynomolgus monkey at 35 mg/kg, iv administered as single infusion for 1 hr; format: ADME, organism-based, Macaca fascicularis; set-up: time infinity, dose 35 mg/kg, route intravenous; conditions: plasma; outline: as §1
[14] = Tmax in cynomolgus monkey at 35 mg/kg, iv administered as single infusion for 1 hr followed single oral dose of 35 mg/kg 4-MP; format: ADME, organism-based, Macaca fascicularis; conditions: in vivo; outline: as §2
[15] = Mean residence time in cynomolgus monkey at 35 mg/kg, iv administered as single infusion for 1 hr followed single oral dose of 35 mg/kg 4-MP; format: ADME, organism-based, Macaca fascicularis; conditions: in vivo; outline: as §2
[16] = Drug metabolism in human liver cytosol assessed as ADH-mediated (S)-3-(3-(aminomethyl)-1-hydroxy-1,3-dihydrobenzo[c][1,2]oxaborol-7-yloxy)propanoicacid formation at 50 to 500 uM by spectrophotometry in presence of NAD+; format: ADME; conditions: TDE = time-dependent effect
[17] = Drug metabolism assessed as purified ADH (unknown origin)-mediated (S)-3-(3-(aminomethyl)-1-hydroxy-1,3-dihydrobenzo[c][1,2]oxaborol-7-yloxy)propanoicacid formation at 50 to 500 uM by spectrophotometry in presence of NAD+; format: ADME; conditions: human, TDE = time-dependent effect
[18] = AUC (0 to t) in healthy human plasma at 1500 mg, iv infusion for 1 hr as single dose; format: ADME, organism-based; outline: as §4
Liver cytosol = experiment: Drug metabolism in human liver cytosol assessed as (S)-3-(3-(aminomethyl)-1-hydroxy-1,3-dihydrobenzo[c][1,2]oxaborol-7-yloxy)propanoicacid formation at 50 to 500 uM after 3 hrs by spectrophotometry in presence of NAD+ and ADH inhibitor 4-MP; format: ADME
[19] = Clearance in cynomolgus monkey at 35 mg/kg, iv administered as single infusion for 1 hr followed single oral dose of 35 mg/kg 4-MP; format: ADME, organism-based, Macaca fascicularis; conditions: in vivo; outline: as §1
[20] = Cmax in healthy human plasma at 1500 mg, iv infusion for 1 hr as single dose; format: ADME, organism-based; set-up: dose 1500 mg, route intravenous; outline: as §4
[21] = Tmax in cynomolgus monkey at 35 mg/kg, iv administered as single infusion for 1 hr; format: ADME, organism-based, Macaca fascicularis; set-up: dose 35 mg/kg, route intravenous; conditions: in vivo; outline: as §2
[22] = Tmax in healthy human plasma at 1500 mg, iv infusion for 1 hr as single dose; format: ADME, organism-based
Outline: (§5)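 Healthy men got a single 1500 mg [14C] dose by 1 h i.v. infusion. K2EDTA blood was sampled up to 336 h. Radioactivity in blood and plasma was measured by LSC, with AMS for plasma below LLQ. Parent and M3 were measured by LC/MS/MS (5–10,000 ng/ml range). Noncompartmental analysis used actual times, with t1/2 = ln2/λz and Tmax observed directly, timed from infusion start.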

[23] = Half life in cynomolgus monkey at 35 mg/kg, iv administered as single infusion for 1 hr followed single oral dose of 35 mg/kg 4-MP; format: ADME, organism-based, Macaca fascicularis; conditions: in vivo; outline: as §2
[24] = Half life in healthy human plasma at 1500 mg, iv infusion for 1 hr as single dose; format: ADME, organism-based; outline: as §5

**Q.** Which Drug recovery [1] does the source give for `CC(=O)NC[C@H]1OB(O)c2c(OCCC(=O)O)cccc21` here?
**A.** BLD

**Q.** For `Cl.NC[C@H]1OB(O)c2c(OCCCO)cccc21`, which Cmax [2] is on record?
**A.** 68.6 µg/mL

**Q.** And the clearance [3]?
**A.** 10 mL/min/kg

**Q.** What about the half-life [4] of the same compound?
**A.** 324 min

**Q.** And the AUC(0-inf) [5]?
**A.** 161 µg·h/mL

**Q.** And the Cmax [6]?
**A.** 46000 ng/mL

**Q.** And the Vd [7]?
**A.** 3.04 L/kg

**Q.** And the AUC(0-inf) [8]?
**A.** 72500 ng·h/mL

**Q.** What about the clearance [9] of the same compound?
**A.** 345 mL/min

**Q.** What about the Vd [10] of the same compound?
**A.** 197 L

**Q.** What about the MRT [11] of the same compound?
**A.** 4.9 h

**Q.** What about the Vd [12] of the same compound?
**A.** 2.53 L/kg

**Q.** And the AUC(0-inf) [13]?
**A.** 60700 ng·h/mL

**Q.** What about the Tmax [14] of the same compound?
**A.** 55.2 min

**Q.** What about the MRT [15] of the same compound?
**A.** 11 h

**Q.** What about the Drug metabolism [16] of the same compound?
**A.** tde

**Q.** What about the Drug metabolism [17] of the same compound?
**A.** tde

**Q.** And the AUC(0-t) at 1 h [18]?
**A.** 72300 ng·h/mL

**Q.** And the Drug metabolism (Liver cytosol)?
**A.** metabolite_not_detected

**Q.** What about the clearance [19] of the same compound?
**A.** 3.67 mL/min/kg

**Q.** What about the Cmax [20] of the same compound?
**A.** 24600 ng/mL

**Q.** And the Tmax [21]?
**A.** 55.2 min

**Q.** And the Tmax [22]?
**A.** 55 min

**Q.** What about the half-life [23] of the same compound?
**A.** 552 min

**Q.** What about the half-life [24] of the same compound?
**A.** 696 min

**Q.** For `NCC(O)c1cccc(OCCCO)c1O` (stereo unspecified), which Drug recovery [1] is on record?
**A.** BLD
